Our source for the IC50 values is ChEMBL document CHEMBL1122290, “N-(substituted-phenyl)-D-glycopyranosylamines and their O-acetyl derivatives as potential modifiers of the formation of glycosaminoglycans” (1983).

This test has as its system B16. Description: In vitro compound's ability to inhibit the replication of cultured B16 melanoma cells. In kind it is functional. As to conditions: Mus musculus, read-out: ID50 (the source's name). The essentials:
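B16/F10 melanoma cells, kept as monolayers at 37 °C in Eagle's MEM with Hanks' salts plus 10% fetal calf serum, were seeded from exponential growth at 1.5 to 3 × 10⁵ cells per 25-cm² flask. Compound (0.1 μM–0.1 mM) was added at seeding. After 72 h, cells were trypsinized and counted electronically. ID50 was read graphically from at least two replicate experiments.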
As to `O=C(O)c1ccc(N[C@@H]2O[C@H](CO)[C@@H](O)[C@H](O)[C@@H]2O)cc1`, the IC50 was 39 µM.
To `CC(=O)OCC1O[C@@H](Nc2ccc(C(=O)O)cc2)[C@@H](OC(C)=O)C(OC(C)=O)[C@H]1OC(C)=O` (stereo partly drawn) belongs 49 µM.
Under `O=C(O)c1ccc(N[C@@H]2O[C@H](CO)[C@@H](O)[C@H](O)[C@H]2O)cc1` stands 100 µM.
Under `O=C(O)c1ccc(N[C@@H]2OC(CO)[C@@H](O)C(O)[C@@H]2O)cc1` (stereo partly drawn) stands 100 µM; under `O=C(O)c1ccc(N[C@@H]2OC[C@@H](O)C(O)[C@H]2O)cc1` (stereo partly drawn), 100 µM; under `CC(=O)OCC1O[C@@H](Nc2ccc(C(=O)O)cc2)[C@@H](OC(C)=O)C(OC(C)=O)[C@@H]1OC(C)=O` (stereo partly drawn), 18 µM.
On to `CC(=O)OCC1O[C@@H](Nc2ccc(C(=O)OC(C)=O)cc2)[C@H](OC(C)=O)C(OC(C)=O)[C@@H]1OC(C)=O` (stereo partly drawn), for which the IC50 worked out at 25 µM.
For the compound `CC(=O)OC(=O)c1ccc(N[C@@H]2OC[C@@H](OC(C)=O)C(OC(C)=O)[C@@H]2OC(C)=O)cc1` (stereo partly drawn), the IC50 amounted to 25 µM.
Take `O=C(O)c1ccc(N[C@@H]2OC[C@@H](O)C(O)[C@@H]2O)cc1` (stereo partly drawn): the IC50 is 38 µM.
To `CC(=O)OC1[C@@H](OC(C)=O)CO[C@@H](Nc2ccc(C(=O)O)cc2)[C@@H]1OC(C)=O` (stereo partly drawn) belongs 4 µM; to `CC1O[C@@H](Nc2ccc(C(=O)O)cc2)[C@@H](O)C(O)[C@H]1O` (stereo partly drawn), 37 µM.
On to `O=C(O)c1ccc(N[C@@H]2O[C@H](CO)[C@H](O)[C@H](O)[C@H]2O)cc1`, for which the IC50 worked out at 30 µM.
On to `CC(=O)OC1[C@@H](OC(C)=O)C(C)O[C@@H](Nc2ccc(C(=O)O)cc2)[C@H]1OC(C)=O` (stereo partly drawn), for which the IC50 amounted to 20 µM.
